Activity calls are given as the source filed them. No cut-off for these calls is given here.
Columns and labels:
[1] = Antiapoptotic activity against hypoxia-induced Sprague-Dawley NRVM assessed as decrease in nucleus aggregation treated 12 hrs before hypoxia challenge measured after 5 hrs by transmission electron microscopy; type: functional; conditions: Rattus norvegicus
Procedure, shortened: (§1)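 Neonatal rat ventricular myocytes cultured 72 h (DMEM, 10% FBS, 5-bromodeoxyuridine), pretreated 12 h, then put in hypoxic solution. Cells fixed 2 h in 2.5% glutaraldehyde in PBS, post-fixed 1 h in 1% osmium tetroxide, dehydrated through graded ethanol, embedded in Epon 812, and examined by transmission electron microscopy (×11000). Compared with normoxic and hypoxic untreated groups.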

Rattus norvegicus [2] = organism: Rattus norvegicus; test: Cardioprotective activity against hypoxia-induced Sprague-Dawley NRVM damage assessed as increased cell viability at 0.1 uM treated 12 hrs before hypoxia challenge measured after 5 hrs by MTT assay; type: functional
Procedure, shortened: (§2)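 Myocytes seeded at 1×10^5 cells/mL and cultured 72 h at 37 °C in 5% CO2, pretreated 12 h, then exposed to hypoxic solution. MTT added for 4 h, formazan dissolved in DMSO, absorbance read at 570 nm. Viability given as percent of normoxic control, taken as 100%.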

[3] = Antiapoptotic activity against hypoxia-induced Sprague-Dawley NRVM assessed as decrease in nuclear condensation treated 12 hrs before hypoxia challenge measured after 5 hrs by transmission electron microscopy; type: functional; conditions: Rattus norvegicus; procedure, shortened: as §1
[4] = Antiapoptotic activity against hypoxia-induced Sprague-Dawley NRVM assessed as increase in bcl-2 expression treated 12 hrs before hypoxia challenge measured after 5 hrs by RT-PCR analysis relative to control; type: functional; conditions: Rattus norvegicus
[5] = Antiapoptotic activity against hypoxia-induced Sprague-Dawley NRVM assessed as decrease in cleaved-caspase-3 to procaspase-3 ratio treated 12 hrs before hypoxia challenge measured after 5 hrs by Western blot analysis relative to control; conditions: Rattus norvegicus
[6] = Antiapoptotic activity against hypoxia-induced Sprague-Dawley NRVM assessed as appearance of distinct sarcomeres treated 12 hrs before hypoxia challenge measured after 5 hrs by transmission electron microscopy; type: functional; conditions: Rattus norvegicus; procedure, shortened: as §1
[7] = Antiapoptotic activity against hypoxia-induced Sprague-Dawley NRVM assessed as decrease in apoptotic cells treated 12 hrs before hypoxia challenge measured after 5 hrs by AnnexinV-FITC/PI staining-based flow cytometric analysis; type: functional, cell-based; conditions: Rattus norvegicus
Procedure, shortened: (§3)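 Cardiomyocytes pretreated 12 h before hypoxia. Annexin V-FITC/PI staining done with a kit per the manufacturer, then read by flow cytometry to separate apoptotic from necrotic cells. Means ± S.E.M. from three samples; two-tailed Student's t-test versus the model group.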

Rattus norvegicus [8] = organism: Rattus norvegicus; test: Cardioprotective activity against hypoxia-induced Sprague-Dawley NRVM damage assessed as decrease in MDA level treated 12 hrs before hypoxia challenge measured after 5 hrs […]; type: functional
[9] = Cardioprotective activity against hypoxia-induced Sprague-Dawley NRVM damage assessed as inhibition of LDH release at 0.1 uM treated 12 hrs before hypoxia challenge measured after 5 hrs; type: functional; conditions: Rattus norvegicus
[10] = Antiapoptotic activity against hypoxia-induced Sprague-Dawley NRVM assessed as increase in myofilaments integrity preservation treated 12 hrs before hypoxia challenge measured after 5 hrs by transmission electron microscopy; type: functional; conditions: Rattus norvegicus; procedure, shortened: as §1
[11] = Antiapoptotic activity against hypoxia-induced Sprague-Dawley NRVM assessed as increase in Bcl2 to Bax mRNA expression ratio treated 12 hrs before hypoxia challenge measured after 5 hrs by RT-PCR analysis relative to control; type: functional; conditions: Rattus norvegicus
[12] = Antiapoptotic activity against hypoxia-induced Sprague-Dawley NRVM assessed as inhibition of cell necrosis treated 12 hrs before hypoxia challenge measured after 5 hrs by AnnexinV-FITC/PI staining-based flow cytometric analysis; type: functional; conditions: Rattus norvegicus; procedure, shortened: as §3
[13] = Cardioprotective activity against hypoxia-induced Sprague-Dawley NRVM damage assessed as increase in SOD activity treated 12 hrs before hypoxia challenge measured after 5 hrs […]; type: functional; conditions: Rattus norvegicus
Rattus norvegicus [14] = organism: Rattus norvegicus; test: Cardioprotective activity against hypoxia-induced Sprague-Dawley NRVM damage assessed as increased cell viability at 0.1 umol/L treated 12 hrs before hypoxia challenge measured after 5 hrs by MTT assay; type: functional; procedure, shortened: as §2
[15] = Cardioprotective activity against hypoxia-induced Sprague-Dawley NRVM damage assessed as increase in CAT activity treated 12 hrs before hypoxia challenge measured after 5 hrs […]; type: functional; conditions: Rattus norvegicus
Procedure, shortened: (§4)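 Kit assays per the manufacturer for ROS level and catalase activity in hypoxic myocytes pretreated 12 h. Means ± S.E.M. from three samples; t-test versus the model group.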

[16] = Antiapoptotic activity against hypoxia-induced Sprague-Dawley NRVM assessed as decrease in bax expression treated 12 hrs before hypoxia challenge measured after 5 hrs by RT-PCR analysis relative to control; type: functional; conditions: Rattus norvegicus
[17] = Cardioprotective activity against hypoxia-induced Sprague-Dawley NRVM damage assessed as increase in hydrogen sulfide level treated 12 hrs before hypoxia challenge measured after 5 hrs; type: functional; conditions: Rattus norvegicus
Procedure, shortened: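 H2S in culture medium: 0.5 mL supernatant mixed with 0.25 mL 1% zinc acetate, then 0.25 mL 10% TCA to remove protein, centrifuged 12,000 g for 10 min at 4 °C. Absorbance read at 670 nm in duplicate against a same-day NaHS calibration curve. Cells pretreated 12 h before hypoxia; three or six samples.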

[18] = Cardioprotective activity against hypoxia-induced Sprague-Dawley NRVM damage assessed as increase in hydrogen sulfide level at 0.1 uM treated 12 hrs before hypoxia challenge measured after 5 hrs; type: functional; conditions: Rattus norvegicus
[19] = Antiapoptotic activity against hypoxia-induced Sprague-Dawley NRVM assessed as decrease in nuclei-shrunk treated 12 hrs before hypoxia challenge measured after 5 hrs using Hoechst 33258 staining-based by fluorescence microscopy; type: functional; conditions: Rattus norvegicus
Procedure, shortened: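 After 12 h pretreatment and hypoxia, myocytes were stained with Hoechst 33258 and photographed under fluorescence (×400). Each image is representative of three independent observations.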

[20] = Down regulation of caspase-3 expression in hypoxia-induced Sprague-Dawley NRVM treated 12 hrs before hypoxia challenge measured after 5 hrs by RT-PCR down analysis relative to control; type: functional; conditions: Rattus norvegicus
[21] = Cardioprotective activity against hypoxia-induced Sprague-Dawley NRVM damage assessed as inhibition of LDH release treated 12 hrs before hypoxia challenge measured after 5 hrs; type: functional; conditions: Rattus norvegicus
[22] = Cardioprotective activity against hypoxia-induced Sprague-Dawley NRVM damage assessed as decrease in ROS level treated 12 hrs before hypoxia challenge measured after 5 hrs […]; type: functional; conditions: Rattus norvegicus; procedure, shortened: as §4

In the case of `C#CCSC[C@H](N)C(=O)Oc1c(OC)cc(C(=O)OCCCCNC(=N)N)cc1OC`, the Activity [1] is reported as “Active”, the Activity (Rattus norvegicus [2]) is reported as “Active” and the Activity [3] is reported as “Active”. The fold change (FC) [4] was 0.98, the Activity [5] was “Active” and the Activity [6] was “Active”. For the same molecule, the Activity [7] was “Active”, the Activity (Rattus norvegicus [8]) was “Active” and the inhibition [9] was “Active”. For the same molecule, the Activity [10] was “Active”, the fold change (FC) [11] was 1.22 and the inhibition [12] was “inactive”. The Activity [13] was “Active”, the Activity (Rattus norvegicus [14]) was “Active” and the Activity [15] was “Active”. For the same molecule, the fold change (FC) [16] was 0.89, the Activity [17] was “Active” and the Activity [18] was “Active”. The Activity [19] was “Active”, the Activity [20] was “Active” and the inhibition [21] was “Active”. For the same molecule, the Activity [22] was “Active”.
In the case of `COc1cc(C(=O)OCCCCNC(=N)N)cc(OC)c1OC(=O)CCSSCCC(=O)Oc1c(OC)cc(C(=O)OCCCCNC(=N)N)cc1OC`, the Activity (Rattus norvegicus [14]) is reported as “Active”, the Activity [17] is reported as “inactive” and the inhibition [21] is reported as “Active”.
With `C#CCSC[C@H](N)C(=O)O` the Activity (Rattus norvegicus [2]) was “Active”, the inhibition [9] was “Active” and the Activity [18] was “Active”.
With `C=CCSC[C@H](N)C(=O)Oc1c(OC)cc(C(=O)OCCCCNC(=N)N)cc1OC` the Activity (Rattus norvegicus [14]) was “Active”, the Activity [17] was “Active” and the inhibition [21] was “Active”.
For `COc1cc(C(=O)OCCCCNC(=N)N)cc(OC)c1O`, the Activity (Rattus norvegicus [2]) was “Active”, the inhibition [9] was “Active” and the Activity [18] was “Active”.

— ChEMBL document CHEMBL1909505, “Leonurine-cysteine analog conjugates as a new class of multifunctional anti-myocardial ischemia agent” (Eur J Med Chem, 2011)
